Data from ChEMBL document CHEMBL2057147, “Synthesis and in vitro antitumor activity of novel scopoletin derivatives” (Bioorg Med Chem Lett, 2012).
The source made the active and inactive calls. The calls are words filed in the database; no cut-off is given here.

Columns and labels:
HT-29 [1] = assay: Antiproliferative activity against human HT-29 cells after 72 hrs by crystal violet staining method; type: functional, cell-based; settings: for IC50: HT-29, 72 h
Method in brief: (§1)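 Cells seeded at a known number in 96-well plates and exposed to increasing compound concentrations for 72 h; IC50 taken from the concentration–growth-inhibition data.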

MDA-MB-231 [2] = assay: Cytocidal activity against human MDA-MB-231 cells at 20 uM after 72 hrs by crystal violet staining method relative to control; type: functional
Method in brief: (§2)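 Single-concentration growth inhibition in MCF-7 and MDA-MB 231 cells at 10 and 20 µM after 72 h, given as corrected treated/control percentage (T/C_corr %).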

MCF7 [3] = assay: Cytocidal activity against human MCF7 cells at 20 uM after 72 hrs by crystal violet staining method relative to control; type: functional; method in brief: as §2
MDA-MB-231 [4] = assay: Antiproliferative activity against human MDA-MB-231 cells after 72 hrs by crystal violet staining method; type: functional, cell-based; settings: for IC50: MDA-MB-231, 72 h; method in brief: as §1
MCF7 [5] = assay: Antiproliferative activity against human MCF7 cells after 72 hrs by crystal violet staining method; type: functional, cell-based; settings: for IC50: MCF7, 72 h; method in brief: as §1
MCF7 [6] = assay: Cytocidal activity against human MCF7 cells at 10 uM after 72 hrs by crystal violet staining method; type: functional, cell-based; method in brief: as §2
MCF7 [7] = assay: Ratio of scopoletin IC50 to compound IC50 for human MCF7 cells; type: functional
MDA-MB-231 [8] = assay: Ratio of scopoletin IC50 to compound IC50 for human MDA-MB-231 cells; type: functional
HT-29 [9] = assay: Ratio of scopoletin IC50 to compound IC50 for human HT-29 cells; type: functional
MCF7 [10] = assay: Antiproliferative activity against human MCF7 cells at 20 uM after 72 hrs by crystal violet staining method relative to control; type: functional; method in brief: as §2
MDA-MB-231 [11] = assay: Cytocidal activity against human MDA-MB-231 cells at 10 uM after 72 hrs by crystal violet staining method; type: functional, cell-based; method in brief: as §2
MDA-MB-231 [12] = assay: Antiproliferative activity against human MDA-MB-231 cells at 20 uM after 72 hrs by crystal violet staining method relative to control; type: functional; method in brief: as §2
HT-29 [13] = assay: Antiproliferative activity against human HT-29 cells at 1.25 to 20 uM up to 144 hrs by crystal violet staining method; type: functional, cell-based
Method in brief: (§3)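 Time course at 1.25, 2.5, 5, 10 and 20 µM, with growth inhibition read as corrected treated/control percentage (T/C_corr %) at several incubation times over about 140 h.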

MCF7 [14] = assay: Cytostatic activity against human MCF7 cells at 20 uM after 72 hrs by crystal violet staining method relative to control; type: functional; method in brief: as §2
MDA-MB-231 [15] = assay: Cytostatic activity against human MDA-MB-231 cells at 20 uM after 72 hrs by crystal violet staining method relative to control; type: functional; method in brief: as §2
U2OS = assay: Induction of apoptosis in human U2OS cells assessed as caspase3 activation at 10 uM after 24 hrs by fluorescence detection assay; type: functional, cell-based
MDA-MB-231 [16] = assay: Induction of apoptosis in human MDA-MB-231 cells assessed as caspase3 activation at 10 uM after 24 hrs by fluorescence detection assay; type: functional, cell-based
MCF7 [17] = assay: Antiproliferative activity against human MCF7 cells at 1.25 to 20 uM up to 144 hrs by crystal violet staining method; type: functional, cell-based; method in brief: as §3

Row | Compound | IC50 (HT-29 [1]) [µM] | IC50 (MDA-MB-231 [4]) [µM] | IC50 (MCF7 [5]) [µM] | T/C (MCF7 [10]) [%] | T/C (MDA-MB-231 [12]) [%] | other results
1 | COc1cc2ccc(=O)oc2cc1OCC(=O)Nc1ccc(C(C)(C)C)cc1 | 19.6 | 8.1 | 10.1 | – | – | T/C (MDA-MB-231 [2]): <0%; T/C (MCF7 [3]): <0%
2 | COc1cc2ccc(=O)oc2cc1OCC(=O)Nc1ccc(F)c(Cl)c1 | 7.6 | 6.3 | 6.5 | <50 | <50 | Activity (MCF7 [6]): Active; Ratio IC50 (MCF7 [7]): 12; Ratio IC50 (MDA-MB-231 [8]): 12; Ratio IC50 (HT-29 [9]): 12; Activity (MDA-MB-231 [11]): Active
3 | COc1cc2cc(NC(C)=O)c(=O)oc2cc1OCC(=O)Nc1ccc(C)cc1 | > 20 | 13.9 | 19 | <50 | <50 | –
4 | COc1cc2ccc(=O)oc2cc1OCC(=O)Nc1ccc(Cl)cc1 | 18.1 | 19.3 | 19.5 | <50 | <50 | –
5 | COc1ccccc1NC(=O)COc1cc2oc(=O)c(NC(C)=O)cc2cc1OC | 19.1 | 14.7 | 17.9 | <50 | <50 | –
6 | COc1cc2cc(NC(C)=O)c(=O)oc2cc1OCC(=O)Nc1ccc(Cl)cc1 | – | – | – | – | – | Activity (HT-29 [1]): Active; Activity (MDA-MB-231 [4]): Active; Activity (MCF7 [5]): Active
7 | O=c1[nH]cc(F)c(=O)[nH]1 [FLUOROURACIL] | – | – | 4.7 | – | – | –
8 | COc1cc2cc(NC(C)=O)c(=O)oc2cc1OCC(=O)Nc1ccc(C(C)(C)C)cc1 | 4.3 | 4.5 | 3.9 | – | – | Activity (HT-29 [13]): Active; Ratio IC50 (MCF7 [7]): 12; Ratio IC50 (MDA-MB-231 [8]): 12; T/C (MCF7 [14]): 0%; T/C (MDA-MB-231 [15]): 0%; Activity (U2OS): inactive; Activity (MDA-MB-231 [16]): inactive; Ratio IC50 (HT-29 [9]): 12; Activity (MCF7 [17]): Active
9 | COc1cc2ccc(=O)oc2cc1O [SCOPOLETIN] | > 100 | > 100 | > 100 | – | – | –
10 | COc1ccc(NC(=O)COc2cc3oc(=O)c(NC(C)=O)cc3cc2OC)cc1OC | > 20 | 8.4 | 14.9 | <50 | <50 | –
11 | COc1cc2cc(NC(C)=O)c(=O)oc2cc1OCC(=O)Nc1ccc(F)cc1 | – | – | – | – | – | Activity (HT-29 [1]): Active; Activity (MDA-MB-231 [4]): Active; Activity (MCF7 [5]): Active
12 | COc1cc2cc(NC(C)=O)c(=O)oc2cc1OCC(=O)Nc1cccc(C(C)=O)c1 | – | – | – | – | – | Activity (HT-29 [1]): Active; Activity (MDA-MB-231 [4]): Active; Activity (MCF7 [5]): Active
